The results in this text go back to ChEMBL document CHEMBL1141487, “Alpha,Beta-cyclic-beta-benzamido hydroxamic acids: Novel oxaspiro[4.4]nonane templates for the discovery of potent, selective, orally bioavailable inhibitors of tumor necrosis factor-alpha converting enzyme (TACE)” (Bioorg Med Chem Lett, 2008).

Each structure is given as a SMILES string. A value given as a limit tells only on which side of the number the result lay.

Usually IC50 stands for the concentration needed to halve the response being measured. In general, Papp refers to the rate of passage across a membrane or cell layer, normalised by area and donor concentration. A word on the Ki: it is the dissociation constant of the complex between target and ligand, obtained from inhibition or displacement. Low values mean tighter binding, high ones weaker binding. Usually half-life stands for the time needed for the level to fall by half in the phase considered. Low readings indicate rapid decline, high ones slow decline. As usually defined, the clearance is the rate of elimination divided by the concentration. Higher therefore signals a high capacity for elimination. By AUC is commonly meant the area under the concentration-time curve, a measure of exposure. Low readings indicate less exposure, high ones more exposure. Usually Tmax stands for the time from dosing to the highest level. For orientation: bioavailability means the share of a dose that reaches the circulation, judged against a reference dose that is usually intravenous. Low values mean poor availability, high ones good availability. Broadly, the ED50 is the dose at which the effect has come halfway, by size or by number of responders. A higher ED50 goes with a need for a large dose.

The test system of one series is Blood. As to the kind of experiment: Inhibition of LPS-induced TNFalpha production in human whole blood. Type of series: functional, tissue-based.
The nature of series [1]: Apparent permeability across human Caco-2 cells. Type of series: ADME, cell-based. Background: Caco-2 monolayers are a common model of the intestinal barrier.
The next series deals with T1, Interstitial collagenase (Homo sapiens, UniProt P03956).
T1 sequence (P03956 whole entry): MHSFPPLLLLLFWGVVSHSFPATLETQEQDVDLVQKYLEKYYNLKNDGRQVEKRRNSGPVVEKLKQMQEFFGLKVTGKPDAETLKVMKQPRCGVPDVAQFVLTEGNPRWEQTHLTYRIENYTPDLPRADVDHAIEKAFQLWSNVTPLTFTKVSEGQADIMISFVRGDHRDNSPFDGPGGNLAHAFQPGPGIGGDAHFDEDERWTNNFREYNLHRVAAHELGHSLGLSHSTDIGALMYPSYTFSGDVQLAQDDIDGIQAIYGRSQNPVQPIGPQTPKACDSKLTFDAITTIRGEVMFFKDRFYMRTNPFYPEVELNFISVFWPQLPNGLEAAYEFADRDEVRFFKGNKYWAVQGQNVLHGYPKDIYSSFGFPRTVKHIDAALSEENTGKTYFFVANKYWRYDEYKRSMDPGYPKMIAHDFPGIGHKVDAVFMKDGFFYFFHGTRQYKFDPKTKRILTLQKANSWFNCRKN
Briefly: Inhibition of MMP1.

Series [2] addresses 72 kDa type IV collagenase (Homo sapiens, UniProt P08253). As to the kind of experiment: Inhibition of MMP2.
Series [3] deals with Matrix metalloproteinase-9 (Homo sapiens, UniProt P14780). Briefly: Inhibition of MMP9.
Sequence of Matrix metalloproteinase-9 (P14780 whole entry): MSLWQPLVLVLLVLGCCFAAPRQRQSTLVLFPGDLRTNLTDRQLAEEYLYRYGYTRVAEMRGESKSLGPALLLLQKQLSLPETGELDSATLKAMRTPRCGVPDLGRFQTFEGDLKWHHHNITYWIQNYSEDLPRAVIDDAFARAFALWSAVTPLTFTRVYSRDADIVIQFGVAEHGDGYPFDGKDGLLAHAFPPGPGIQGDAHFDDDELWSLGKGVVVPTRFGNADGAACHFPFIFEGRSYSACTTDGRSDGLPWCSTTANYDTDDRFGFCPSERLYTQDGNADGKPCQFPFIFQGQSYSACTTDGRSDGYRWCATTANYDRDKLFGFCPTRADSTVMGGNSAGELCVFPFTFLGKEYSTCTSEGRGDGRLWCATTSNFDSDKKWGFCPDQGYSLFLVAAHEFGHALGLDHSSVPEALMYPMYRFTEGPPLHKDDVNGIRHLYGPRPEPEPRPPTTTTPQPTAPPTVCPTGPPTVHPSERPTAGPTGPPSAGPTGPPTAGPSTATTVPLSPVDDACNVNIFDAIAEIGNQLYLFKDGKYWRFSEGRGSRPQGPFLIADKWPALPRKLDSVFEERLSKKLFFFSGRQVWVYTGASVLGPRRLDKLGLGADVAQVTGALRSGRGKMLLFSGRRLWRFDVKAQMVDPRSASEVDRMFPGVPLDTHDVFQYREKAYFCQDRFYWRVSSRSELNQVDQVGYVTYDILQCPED
Series [4] can be described thus: Half life in Sprague-Dawley rat at 5 mg/kg, iv. Format: ADME, organism-based. Also noted: dose 5 mg/kg, route intravenous. As to conditions: in vivo. The gist of the method:
(§1)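 Sprague–Dawley rats dosed 5 mg/kg iv and 5 mg/kg orally as n-in-1 cassette. Plasma levels measured by LC/MS/MS.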

The nature of series [5]: Half life in Sprague-Dawley rat at 5 mg/kg, po. Format: ADME, organism-based. Also noted: dose 5 mg/kg, route oral. As to conditions: in vivo. The procedure, abridged: as §1
Series [6] is described as follows: Clearance in Sprague-Dawley rat at 5 mg/kg, iv. Also noted: dose 5 mg/kg, route intravenous. Format: ADME, organism-based. As to conditions: in vivo. The procedure, abridged:
as §1

Series [7] can be described thus: Volume of distribution at steady state in Sprague-Dawley rat at 5 mg/kg, iv. As to conditions: in vivo, read-out: Vdss. The arrangement: dose 5 mg/kg, route intravenous. Format: ADME, organism-based. The gist of the method: as §1
Series [8] is described as follows: AUC in Sprague-Dawley rat at 5 mg/kg, iv. As to conditions: plasma. Type of series: ADME, organism-based. The arrangement: dose 5 mg/kg, route intravenous. The gist of the method: as §1
Series [9] in a line: Tmax in Sprague-Dawley rat at 5 mg/kg, po. Format: ADME, organism-based. The arrangement: dose 5 mg/kg, route oral. As to conditions: in vivo. The gist of the method: as §1
Series [10] is described as follows: AUC in Sprague-Dawley rat at 5 mg/kg, po. Type of series: ADME, organism-based. Also noted: dose 5 mg/kg, route oral. As to conditions: plasma. The gist of the method: as §1
Series [11] is described as follows: Bioavailability in Sprague-Dawley rat at 5 mg/kg, po. As to conditions: in vivo. Type of series: ADME, organism-based. The gist of the method: as §1
The target of series [12] is Disintegrin and metalloproteinase domain-containing protein 17 (Sus scrofa, UniProt O77636).
Sequence of Disintegrin and metalloproteinase domain-containing protein 17 (O77636 whole entry, the tested form may be a part): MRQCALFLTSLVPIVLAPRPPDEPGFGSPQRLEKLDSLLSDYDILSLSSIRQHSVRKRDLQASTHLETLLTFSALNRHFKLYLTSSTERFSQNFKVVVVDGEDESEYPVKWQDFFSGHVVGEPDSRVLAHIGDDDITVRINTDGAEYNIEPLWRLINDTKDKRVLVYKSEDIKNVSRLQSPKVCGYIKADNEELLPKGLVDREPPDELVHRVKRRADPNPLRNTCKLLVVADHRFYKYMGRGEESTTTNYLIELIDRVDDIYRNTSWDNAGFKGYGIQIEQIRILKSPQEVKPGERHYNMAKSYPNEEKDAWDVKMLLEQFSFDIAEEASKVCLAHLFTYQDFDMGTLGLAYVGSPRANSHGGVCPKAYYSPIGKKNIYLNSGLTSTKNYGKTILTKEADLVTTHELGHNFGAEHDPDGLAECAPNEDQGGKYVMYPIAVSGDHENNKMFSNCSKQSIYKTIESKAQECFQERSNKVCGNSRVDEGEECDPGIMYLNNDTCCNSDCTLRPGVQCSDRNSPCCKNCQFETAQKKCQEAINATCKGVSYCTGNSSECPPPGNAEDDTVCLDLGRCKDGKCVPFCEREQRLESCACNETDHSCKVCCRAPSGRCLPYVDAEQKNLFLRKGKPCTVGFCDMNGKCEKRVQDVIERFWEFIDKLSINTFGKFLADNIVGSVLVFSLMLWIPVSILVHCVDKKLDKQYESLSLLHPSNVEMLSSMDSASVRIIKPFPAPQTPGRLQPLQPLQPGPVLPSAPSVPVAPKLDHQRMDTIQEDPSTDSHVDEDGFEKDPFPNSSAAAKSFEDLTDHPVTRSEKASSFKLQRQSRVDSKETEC
Series [13] in a line: Oral bioavailability in Beagle dog. Type of series: ADME, organism-based, Canis lupus familiaris. As to conditions: in vivo.
The species entered for a further series is Mus musculus. As to the kind of experiment: Inhibition of LPS-induced TNFalpha production in mouse endotoxemia model after 1 hr. Type of series: functional. The procedure, abridged: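 Mice given lipopolysaccharide together with graded oral gavage doses of inhibitor at t = 0 h. Animals euthanized 1 h post-dose and whole blood taken by cardiac puncture. TNF-α measured in plasma. ED50 calculated from the dose–response.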

Sequence of 72 kDa type IV collagenase (P08253 whole entry): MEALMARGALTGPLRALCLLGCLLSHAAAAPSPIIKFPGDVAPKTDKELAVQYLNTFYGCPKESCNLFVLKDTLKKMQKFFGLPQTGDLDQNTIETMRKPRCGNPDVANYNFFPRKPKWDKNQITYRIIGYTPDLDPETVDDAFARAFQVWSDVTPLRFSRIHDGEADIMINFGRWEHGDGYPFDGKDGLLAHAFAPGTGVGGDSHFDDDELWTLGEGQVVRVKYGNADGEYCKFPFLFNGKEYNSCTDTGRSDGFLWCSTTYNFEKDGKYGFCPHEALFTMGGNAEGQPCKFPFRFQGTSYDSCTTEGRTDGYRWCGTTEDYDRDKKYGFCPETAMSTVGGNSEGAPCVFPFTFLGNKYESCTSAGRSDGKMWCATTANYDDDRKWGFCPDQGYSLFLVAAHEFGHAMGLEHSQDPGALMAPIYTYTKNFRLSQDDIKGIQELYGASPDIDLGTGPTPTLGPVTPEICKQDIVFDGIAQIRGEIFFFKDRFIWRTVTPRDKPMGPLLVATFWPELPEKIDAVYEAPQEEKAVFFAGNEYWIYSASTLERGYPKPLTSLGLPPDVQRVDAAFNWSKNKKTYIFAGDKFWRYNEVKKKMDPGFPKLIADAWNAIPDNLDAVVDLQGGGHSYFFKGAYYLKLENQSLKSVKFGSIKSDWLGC

With `Cc1cc(COc2ccc(C(=O)N[C@@H]3C[C@]4(CCCO4)C[C@@H]3C(=O)NO)cc2)c2ccccc2n1`, the IC50 stood at 143 nM in the series with Blood and 1 nM in series [12]. Also, the apparent permeability coefficient (Papp) in series [1] was determined as 1.5 ×10⁻⁶ cm/s. Also, the Ki at Interstitial collagenase was more than 4.95 µM; in [2] it was 1920 nM; in series [3], 1250 nM. In addition, the half-life in [4] is 414 min; in series [5], 114 min. The clearance in series [6] was 13.3 mL/min/kg. Moreover, the Vd in series [7] turned out to be 1.4 L/kg. For the same compound, the AUC is 10.9 µM·h in series [8] and 3.85 µM·h in series [10]. Further, the Tmax in [9] amounted to 15 min. This compound also came in with a bioavailability in series [11] of 35%.

As to `Cc1cc(COc2ccc(C(=O)N[C@@H]3C[C@@]4(CCCO4)C[C@@H]3C(=O)NO)cc2)c2ccccc2n1`, the IC50 in the series on Blood turned out to be 108 nM; in [12] it was 1 nM. For the same compound, the Papp in [1] came out at 5.7 ×10⁻⁶ cm/s. The Ki at Interstitial collagenase was more than 4.95 µM; in [2], 1360 nM; in [3], 1450 nM. The figures for the half-life in series [4] and in [5] were 252 min and 78 min, respectively. For the same compound, the clearance in [6] is 11.7 mL/min/kg. Besides, in [7], the Vd stood at 0.3 L/kg. For the same compound, the AUC in series [8] was found to be 12.6 µM·h; in [10] it was 3.93 µM·h. Also, in [9], the Tmax was determined as 6 min. For the same compound, the results for the bioavailability in [11] and in series [13] were 31% and 68%, respectively. The compound also gave an ED50 in the series filed under Mus musculus of 1 mg/kg.
